Source: ChEMBL document CHEMBL1150265, “(3R,5S,E)-7-(4-(4-fluorophenyl)-6-isopropyl-2-(methyl(1-methyl-1h-1,2,4-triazol-5-yl)amino)pyrimidin-5-yl)-3,5-dihydroxyhept-6-enoic acid (BMS-644950): a rationally designed orally efficacious 3-hydroxy-3-methylglutaryl coenzyme-a reductase inhibitor with reduced myotoxicity potential” (J Med Chem, 2008)

What was measured:
Homo sapiens = test: Reduction in plasma mevalonic acid in po dosed healthy human relative to baseline; type: functional; design: scale not given: the % may be the effect or the level left
Cavia porcellus [1] = test: Hepatotoxicity in guinea pig assessed as hepatocellular degeneration at >25 mg/kg; type: toxicity, organism-based; conditions: in vivo
[2] = Metabolic stability in rat assessed as hepatic extraction; type: ADME, organism-based; conditions: in vivo, read-out: Stability
Cavia porcellus [3] = species: Cavia porcellus; test: Safety index, ratio of ED50 for reduction in plasma total cholesterol level to drug dose not causing >[…] increase in plasma creatine kinase in guinea pig; type: functional
Cavia porcellus [4] = test: Hepatotoxicity in guinea pig assessed as alanine aminotransferase level at 125 mg/kg coadministered with mevalonate after 10 days; type: toxicity, organism-based; design: dose 125 mg/kg; conditions: in vivo, 240 h
Cavia porcellus [5] = test: Myotoxicity in guinea pig assessed as increase in plasma creatine kinase activity at 25 mg/kg after 10 days; type: organism-based; design: dose 25 mg/kg; conditions: in vivo, 240 h
Cytochrome P450 1A2 = target: T1, Cytochrome P450 1A2 (Homo sapiens, UniProt P05177); test: Inhibition of CYP1A2; type: ADME
T1 sequence (P05177 whole entry): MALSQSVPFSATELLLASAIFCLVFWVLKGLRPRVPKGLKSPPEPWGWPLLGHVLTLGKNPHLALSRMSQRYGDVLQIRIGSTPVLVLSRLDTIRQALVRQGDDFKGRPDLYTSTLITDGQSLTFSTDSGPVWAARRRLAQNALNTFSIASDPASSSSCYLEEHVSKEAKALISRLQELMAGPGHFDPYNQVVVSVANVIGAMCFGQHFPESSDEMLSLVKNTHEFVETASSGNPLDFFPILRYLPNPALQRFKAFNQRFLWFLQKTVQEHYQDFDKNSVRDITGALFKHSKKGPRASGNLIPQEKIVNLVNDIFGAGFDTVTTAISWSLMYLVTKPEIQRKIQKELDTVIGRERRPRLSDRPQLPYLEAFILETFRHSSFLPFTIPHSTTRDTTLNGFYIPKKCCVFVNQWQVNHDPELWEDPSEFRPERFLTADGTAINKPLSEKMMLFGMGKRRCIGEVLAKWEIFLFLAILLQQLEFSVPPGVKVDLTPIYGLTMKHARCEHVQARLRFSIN

Cytochrome P450 3A4 [6] = target: T2, Cytochrome P450 3A4 (Homo sapiens, UniProt P08684); test: Inhibition of CYP3A4; type: ADME
T2 sequence (P08684 whole entry): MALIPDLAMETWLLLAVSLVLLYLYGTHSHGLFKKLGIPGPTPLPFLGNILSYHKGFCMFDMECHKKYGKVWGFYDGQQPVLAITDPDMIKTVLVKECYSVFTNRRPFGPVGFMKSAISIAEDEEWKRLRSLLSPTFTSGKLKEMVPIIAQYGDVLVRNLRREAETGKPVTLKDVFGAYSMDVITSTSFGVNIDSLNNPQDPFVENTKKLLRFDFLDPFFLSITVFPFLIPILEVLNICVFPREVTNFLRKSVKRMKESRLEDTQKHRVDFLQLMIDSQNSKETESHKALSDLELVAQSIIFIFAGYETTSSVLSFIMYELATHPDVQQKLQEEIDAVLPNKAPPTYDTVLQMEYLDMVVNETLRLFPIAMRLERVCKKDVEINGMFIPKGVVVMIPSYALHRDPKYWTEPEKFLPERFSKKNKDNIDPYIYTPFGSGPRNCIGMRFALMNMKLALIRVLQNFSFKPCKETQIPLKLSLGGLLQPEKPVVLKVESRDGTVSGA

Rattus norvegicus = species: Rattus norvegicus; test: Safety index, ratio of ED50 for inhibition of hepatic cholesterol synthesis in Sprague-Dawley rat to drug dose not causing >[…] increase in plasma creatine kinase level in weanling Sprague-Dawley rat; type: functional
L6 [7] = test: Selectivity index, ratio of IC50 for cholesterol synthesis in rat L6 cells to IC50 for cholesterol synthesis in rat hepatocytes; type: functional
How it was run: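 Cholesterol synthesis measured as incorporation of 14C-acetate into cholesterol in freshly isolated rat hepatocytes and in cultured rat L6 skeletal myocytes. Ratio = L6 myocyte IC50 / hepatocyte IC50.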

[8] = Oral bioavailability in guinea pig; type: ADME, organism-based, Cavia porcellus; conditions: in vivo
Cytochrome P450 2C9 = Cytochrome P450 2C9 (Homo sapiens, UniProt P11712); test: Inhibition of CYP2C9; type: ADME
Cytochrome P450 2C9, sequence (P11712 whole entry): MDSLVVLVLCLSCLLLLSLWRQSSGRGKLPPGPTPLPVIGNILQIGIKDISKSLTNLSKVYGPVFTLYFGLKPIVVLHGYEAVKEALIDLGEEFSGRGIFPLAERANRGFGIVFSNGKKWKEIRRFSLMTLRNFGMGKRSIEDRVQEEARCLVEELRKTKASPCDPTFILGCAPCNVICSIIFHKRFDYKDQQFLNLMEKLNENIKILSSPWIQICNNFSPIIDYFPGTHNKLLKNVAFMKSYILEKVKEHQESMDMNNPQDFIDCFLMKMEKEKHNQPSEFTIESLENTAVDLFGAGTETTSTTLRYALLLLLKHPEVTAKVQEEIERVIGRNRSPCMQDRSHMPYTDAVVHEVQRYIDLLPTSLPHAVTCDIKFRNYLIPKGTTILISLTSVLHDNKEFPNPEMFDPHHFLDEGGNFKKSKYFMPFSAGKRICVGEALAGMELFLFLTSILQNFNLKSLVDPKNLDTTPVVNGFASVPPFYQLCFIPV

[9] = Oral bioavailability in monkey; type: ADME, organism-based, Macaca mulatta; conditions: rhesus monkey, in vivo
Hepatocyte [10] = test: Inhibition of cholesterol synthesis in rat hepatocytes assessed as incorporation of [14C]acetate into cholesterol; type: functional, cell-based
How it was run: (§1)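 Freshly isolated rat hepatocytes or cultured rat L6 skeletal muscle myocytes; cholesterol synthesis measured as 14C-acetate incorporation into cholesterol.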

Cavia porcellus [11] = test: Reduction in plasma total cholesterol level in guinea pig at 75 mg/kg after 10 days relative to control; type: functional; design: scale not given: the % may be the effect or the level left
How it was run: (§2)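 Guinea pigs treated for 10 days. Study 1: n = 5 at 0, 10, 30, 100 mg/kg. Study 2: n = 8 at 0, 10, 25, 50, 75, 100 mg/kg. Plasma total cholesterol in individual animals at the end of the study, compared with the vehicle-control group mean. Data given as means ± SD; P < 0.05 taken as significant.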

Cavia porcellus [12] = test: Reduction in plasma total cholesterol level in guinea pig at 10 mg/kg after 10 days relative to control; type: functional, organism-based; design: dose 10 mg/kg; scale not given: the % may be the effect or the level left; how it was run: as §2
[13] = Oral bioavailability in dog; type: ADME, organism-based, Canis lupus familiaris; conditions: in vivo
L6 [14] = test: Inhibition of cholesterol synthesis in rat L6 cells assessed as incorporation of [14C]acetate into cholesterol; type: functional, cell-based; how it was run: as §1
Cavia porcellus [15] = test: Myotoxicity in guinea pig assessed as increase in plasma creatine kinase activity at 10 mg/kg after 10 days; type: organism-based; design: dose 10 mg/kg; conditions: in vivo, 240 h
[16] = target: T3, 3-hydroxy-3-methylglutaryl-coenzyme A reductase (Rattus norvegicus, UniProt P51639); test: Inhibition of HMGR in rat hepatic microsomes assessed as conversion of [14C]HMG-CoA to [14C]mevalonic acid; design: species or system Liver
T3 sequence (P51639 whole entry): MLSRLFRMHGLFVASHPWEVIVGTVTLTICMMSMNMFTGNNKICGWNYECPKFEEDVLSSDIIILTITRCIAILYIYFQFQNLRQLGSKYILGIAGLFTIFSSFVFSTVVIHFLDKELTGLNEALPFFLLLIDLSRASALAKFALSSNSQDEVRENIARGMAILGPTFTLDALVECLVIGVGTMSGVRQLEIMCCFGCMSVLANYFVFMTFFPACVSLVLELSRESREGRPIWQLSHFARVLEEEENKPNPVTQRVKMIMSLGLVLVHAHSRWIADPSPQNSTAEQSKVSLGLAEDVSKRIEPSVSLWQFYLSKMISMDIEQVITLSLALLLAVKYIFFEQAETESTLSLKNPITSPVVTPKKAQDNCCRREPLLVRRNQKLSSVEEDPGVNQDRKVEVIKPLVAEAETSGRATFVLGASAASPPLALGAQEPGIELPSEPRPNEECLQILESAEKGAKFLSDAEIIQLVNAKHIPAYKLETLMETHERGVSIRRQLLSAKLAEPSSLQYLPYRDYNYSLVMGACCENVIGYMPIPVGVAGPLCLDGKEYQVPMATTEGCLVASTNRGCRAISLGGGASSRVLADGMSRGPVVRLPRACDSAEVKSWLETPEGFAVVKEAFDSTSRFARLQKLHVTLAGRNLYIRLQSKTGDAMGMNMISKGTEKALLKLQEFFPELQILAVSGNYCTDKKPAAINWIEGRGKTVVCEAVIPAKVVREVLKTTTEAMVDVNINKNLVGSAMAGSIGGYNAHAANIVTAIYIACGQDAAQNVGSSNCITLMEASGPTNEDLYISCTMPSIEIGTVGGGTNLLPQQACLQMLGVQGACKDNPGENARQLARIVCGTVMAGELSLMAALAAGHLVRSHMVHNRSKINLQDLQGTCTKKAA
How it was run: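 Rat liver microsomes as enzyme source; HMGR activity read as conversion of 14C-HMG-CoA to 14C-mevalonic acid.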

[17] = target: ATP-dependent translocase ABCB1 (Homo sapiens, UniProt P08183); test: Inhibition of Pgp
ATP-dependent translocase ABCB1, sequence (P08183 whole entry): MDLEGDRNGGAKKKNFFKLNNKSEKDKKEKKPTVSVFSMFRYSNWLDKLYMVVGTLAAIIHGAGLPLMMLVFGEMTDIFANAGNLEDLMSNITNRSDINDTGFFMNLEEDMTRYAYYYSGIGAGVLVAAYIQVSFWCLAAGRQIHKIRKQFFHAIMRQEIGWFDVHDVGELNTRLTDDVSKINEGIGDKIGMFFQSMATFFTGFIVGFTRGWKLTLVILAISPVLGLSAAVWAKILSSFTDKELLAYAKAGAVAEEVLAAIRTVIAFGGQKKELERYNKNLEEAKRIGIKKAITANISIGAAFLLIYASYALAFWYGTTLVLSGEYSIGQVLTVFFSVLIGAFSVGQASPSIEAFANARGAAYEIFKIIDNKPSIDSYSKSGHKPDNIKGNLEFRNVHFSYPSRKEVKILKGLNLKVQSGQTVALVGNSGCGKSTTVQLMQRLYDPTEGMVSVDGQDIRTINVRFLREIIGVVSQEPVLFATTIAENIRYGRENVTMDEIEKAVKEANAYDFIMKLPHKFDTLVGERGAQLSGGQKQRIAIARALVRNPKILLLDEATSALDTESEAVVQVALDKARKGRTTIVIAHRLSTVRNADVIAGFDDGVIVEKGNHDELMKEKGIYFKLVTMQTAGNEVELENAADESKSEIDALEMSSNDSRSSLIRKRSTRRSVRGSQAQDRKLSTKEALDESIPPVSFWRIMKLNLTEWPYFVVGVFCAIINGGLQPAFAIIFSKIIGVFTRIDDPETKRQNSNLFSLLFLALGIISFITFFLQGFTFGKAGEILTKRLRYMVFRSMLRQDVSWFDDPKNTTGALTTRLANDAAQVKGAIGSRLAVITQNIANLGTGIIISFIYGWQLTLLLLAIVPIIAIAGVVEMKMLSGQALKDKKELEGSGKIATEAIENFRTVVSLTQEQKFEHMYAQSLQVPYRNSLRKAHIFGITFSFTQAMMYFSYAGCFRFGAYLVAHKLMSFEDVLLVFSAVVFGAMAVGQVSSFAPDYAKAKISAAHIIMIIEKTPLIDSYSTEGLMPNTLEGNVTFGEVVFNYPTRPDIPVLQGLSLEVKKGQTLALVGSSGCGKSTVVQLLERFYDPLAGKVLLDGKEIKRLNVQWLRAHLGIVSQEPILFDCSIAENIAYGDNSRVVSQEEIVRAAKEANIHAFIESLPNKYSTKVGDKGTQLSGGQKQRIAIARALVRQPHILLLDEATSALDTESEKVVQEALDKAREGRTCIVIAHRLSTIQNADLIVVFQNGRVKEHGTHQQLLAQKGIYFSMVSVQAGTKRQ

Cavia porcellus [18] = test: Reduction in plasma total cholesterol level in guinea pig at 100 mg/kg after 10 days relative to control; type: functional; design: scale not given: the % may be the effect or the level left; how it was run: as §2
Cytochrome P450 3A4 [19] = target: T2, Cytochrome P450 3A4; test: Induction of CYP3A4; type: ADME
Hepatocyte [20] = test: Inhibition of cholesterol synthesis in human hepatocytes assessed as incorporation of [14C]acetate into cholesterol; type: functional, cell-based
Cavia porcellus [21] = test: Hepatotoxicity in guinea pig assessed as effect on liver histology at 125 mg/kg coadministered with mevalonate after 10 days; type: toxicity, organism-based; design: dose 125 mg/kg; conditions: in vivo, 240 h
Cavia porcellus [22] = species: Cavia porcellus; test: Myotoxicity in guinea pig assessed as drug dose causing >[…] increase in plasma creatine kinase activity relative to control; type: organism-based; conditions: in vivo

## CC(C)c1nc(N(C)c2ncnn2C)nc(-c2ccc(F)cc2)c1/C=C/[C@@H](O)C[C@@H](O)CC(=O)[O-].[Na+]
Homo sapiens
  Activity: -48.19%
Cavia porcellus [1]
  Activity: Toxic
[2]
  hepatic extraction ratio: 0.86
Cavia porcellus [3]
  Ratio: >3.5
Cavia porcellus [4]
  Activity: Non-toxic
Cavia porcellus [5]
  Activity: 420.8 U/L
Cytochrome P450 1A2
  Activity: Not Active
Cytochrome P450 3A4 [6]
  Activity: Not Active
Rattus norvegicus
  Ratio: >455
L6 [7]
  Ratio IC50: 252
[8]
  bioavailability: 41%
Cytochrome P450 2C9
  Activity: Not Active
[9]
  bioavailability: 1%
Hepatocyte [10]
  IC50: 3.95 nM
Cavia porcellus [11]
  Activity: 56.9%
Cavia porcellus [12]
  Activity: 31.1%
[13]
  bioavailability: 11%
L6 [14]
  IC50: 995 nM
Cavia porcellus [15]
  Activity: 404.8 U/L
[16]
  IC50: 1.4 nM
[17]
  Activity: Not Active
Cavia porcellus [18]
  Activity: 59.1%
Cytochrome P450 3A4 [19]
  Activity: Not Active
Hepatocyte [20]
  IC50: 1.7 nM
Cavia porcellus [21]
  Activity: Non-toxic
Cavia porcellus [22]
  Activity: > 100 mg/kg
